Activity calls are given as the source filed them. The rule behind the calls is not given here.
Columns and labels:
[1] = molecular target: T1, cAMP and cAMP-inhibited cGMP 3',5'-cyclic phosphodiesterase 10A (Mus musculus, UniProt Q8CA95); test: Inhibition of mouse PDE10A assessed as inhibition of hydrolysis of [3H]cGMP to [3H]GMP after 20 mins by scintillation counting
T1 sequence (Q8CA95 whole entry): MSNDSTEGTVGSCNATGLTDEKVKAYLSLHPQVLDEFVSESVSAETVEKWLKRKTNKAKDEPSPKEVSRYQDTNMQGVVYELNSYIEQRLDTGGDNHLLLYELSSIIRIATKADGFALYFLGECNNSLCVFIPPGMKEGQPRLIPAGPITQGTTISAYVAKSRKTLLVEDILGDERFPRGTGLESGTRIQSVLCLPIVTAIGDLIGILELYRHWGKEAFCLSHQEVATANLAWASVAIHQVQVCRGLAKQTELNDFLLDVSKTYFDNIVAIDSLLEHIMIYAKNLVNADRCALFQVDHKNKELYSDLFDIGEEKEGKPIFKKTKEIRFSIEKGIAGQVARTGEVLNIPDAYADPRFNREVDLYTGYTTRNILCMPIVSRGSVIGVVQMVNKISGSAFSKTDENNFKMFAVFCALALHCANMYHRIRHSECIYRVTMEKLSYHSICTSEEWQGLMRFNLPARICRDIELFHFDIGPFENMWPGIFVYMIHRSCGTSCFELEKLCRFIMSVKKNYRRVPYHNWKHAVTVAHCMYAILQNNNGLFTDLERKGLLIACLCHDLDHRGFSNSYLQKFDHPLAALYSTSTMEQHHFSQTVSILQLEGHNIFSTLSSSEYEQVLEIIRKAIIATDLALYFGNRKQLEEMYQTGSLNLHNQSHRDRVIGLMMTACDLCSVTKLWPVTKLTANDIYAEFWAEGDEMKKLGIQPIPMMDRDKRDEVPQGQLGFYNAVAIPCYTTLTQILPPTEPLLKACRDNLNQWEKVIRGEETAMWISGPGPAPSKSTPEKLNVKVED
Procedure, shortened: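 Reaction was started with mouse PDE10 (25 ng/ml final) and run 20 min at 30 °C. Stopped with yttrium silicate SPA beads, scintillation counted 1–2 h later. IC50 from curve fitting.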

Mus musculus [2] = test: Behavioral effect in ip dosed mouse assessed as reduction in conditioned avoidance response compound administered 20 mins prior testing; assay type: functional, organism-based
Procedure, shortened: (§1)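 Mice trained in a shuttle-box to avoid foot-shock after a conditional stimulus, until at least 25 avoidances in 30 trials. Dosing was ip in 30 mM H3PO4, 0.2% tween 80, 5% DMSO, 20 min before testing; controls got vehicle. Eight mice per group. Paired-sample t-test compared each animal with its vehicle-injected performance on the previous day.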

Mus musculus [3] = species: Mus musculus; test: Selectivity ratio of IC50 for mouse PDE2A to IC50 for mouse PDE10A
Procedure, shortened: (§2)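 Reaction started by adding enzyme (mouse PDE10 at 25 ng/ml final); 20 min at 30 °C. Stopped with yttrium silicate SPA beads, scintillation read 1–2 h later. IC50s from curve fits; ratio of other-PDE IC50 to PDE10A IC50.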

[4] = Tmax in rat at 9 mg/kg, po; assay type: ADME, organism-based; design: dose 9 mg/kg, route oral; conditions: in vivo
Procedure, shortened: (§3)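 Rat pharmacokinetics, dosed iv at 4 mg/kg and po at 9 mg/kg.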

[5] = Volume of distribution at steady state in rat at 4 mg/kg, iv; assay type: ADME, organism-based; design: dose 4 mg/kg, route intravenous; conditions: in vivo, read-out: Vdss; procedure, shortened: as §3
[6] = Cmax in rat at 9 mg/kg, po; assay type: ADME, organism-based; design: dose 9 mg/kg, route oral; conditions: in vivo; procedure, shortened: as §3
Mus musculus [7] = species: Mus musculus; test: Selectivity ratio of IC50 for mouse PDE1A to IC50 for mouse PDE10A; procedure, shortened: as §2
[8] = Half life in rat at 4 mg/kg, iv; assay type: ADME, organism-based; design: dose 4 mg/kg, route intravenous; conditions: in vivo; procedure, shortened: as §3
Mus musculus [9] = species: Mus musculus; test: Selectivity ratio of IC50 for mouse PDE9A to IC50 for mouse PDE10A; procedure, shortened: as §2
Mus musculus [10] = species: Mus musculus; test: Selectivity ratio of IC50 for mouse PDE3A to IC50 for mouse PDE10A; procedure, shortened: as §2
Mus musculus [11] = species: Mus musculus; test: Selectivity ratio of IC50 for mouse PDE11A to IC50 for mouse PDE10A; procedure, shortened: as §2
Mus musculus [12] = test: Behavioral effect in mouse assessed as reduction in conditioned avoidance response at 10 to 30 mg/kg, ip administered 20 mins prior testing; assay type: functional, organism-based; procedure, shortened: as §1
Mus musculus [13] = test: Antipsychotic activity in mouse assessed as inhibition of PCP-induced hyperlocomotion at 20 mg/kg, ip administered 20 mins prior testing; assay type: functional, organism-based; design: dose 20 mg/kg
Procedure, shortened: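 PCP-induced hyperlocomotion in mice: 20 mg/kg ip in 30 mM H3PO4, 0.2% tween 80, 5% DMSO, dosed 20 min before testing; PCP given ip 10 min before testing. Controls got vehicle. Normal activity range 500–1000. Eight mice per group; t-test for each interval.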

Mus musculus [14] = species: Mus musculus; test: Selectivity ratio of IC50 for mouse PDE5A to IC50 for mouse PDE10A; procedure, shortened: as §2
[15] = Clearance in rat at 4 mg/kg, iv; assay type: ADME, organism-based; design: dose 4 mg/kg, route intravenous; conditions: in vivo; procedure, shortened: as §3
Mus musculus [16] = species: Mus musculus; test: Selectivity ratio of IC50 for mouse PDE4A to IC50 for mouse PDE10A; procedure, shortened: as §2
Mus musculus [17] = species: Mus musculus; test: Selectivity ratio of IC50 for mouse PDE8A to IC50 for mouse PDE10A; procedure, shortened: as §2
[18] = Oral bioavailability in rat at 9 mg/kg; assay type: ADME, organism-based; conditions: in vivo; procedure, shortened: as §3
Mus musculus [19] = species: Mus musculus; test: Selectivity ratio of IC50 for mouse PDE7A to IC50 for mouse PDE10A; procedure, shortened: as §2

| SMILES | IC50 [1] | other results |
| --- | --- | --- |
| COc1ccc(/C=N/NC(=O)CSc2cc(C)nc3ccccc23)c(Cl)c1OC | 4600 nM |  |
| COc1cc(/C=N/NC(=O)CSc2ccncn2)cc(OC)c1OC | 1070 nM |  |
| CCOc1cc(/C=N/NC(=O)CSc2cc(C)nc3ccccc23)ccc1OC | 260 nM |  |
| COc1ccc(/C=N/NC(=O)CSc2cc(C)nc3ccccc23)c(Br)c1OC | 4800 nM |  |
| COc1cc(/C=N/NC(=O)CSc2cc(C)nc3ccccc23)ccc1C(F)(F)F | 250 nM |  |
| COc1cc(Cl)c(/C=N/NC(=O)CSc2cc(C)nc3ccccc23)cc1OC | 200 nM |  |
| COc1cc(/C=N/NC(=O)CSc2ccncc2)cc(OC)c1OC | 550 nM |  |
| COc1ccc(/C=N/NC(=O)CNc2cc(C)nc3ccccc23)cc1OC | 8000 nM |  |
| COc1cc(/C=N/NC(=O)CN(C)c2cc(C)nc3ccccc23)cc(OC)c1OC | 360 nM |  |
| COc1ccc(/C=N/NC(=O)CSc2cc(C)nc3ccccc23)cc1C(F)(F)F | 420 nM |  |
| COc1cccc(/C=N/NC(=O)CSc2cc(C)nc3ccccc23)c1 | 1200 nM |  |
| Cc1cc(SCC(=O)N/N=C/c2ccc(OC(F)F)c(OC(F)F)c2)c2ccccc2n1 | 310 nM |  |
| COc1ccc(/C=N/NC(=O)CSc2cc(C)nc3ccccc23)cc1OC(F)(F)F | 1700 nM |  |
| COc1ccc(/C=N/NC(=O)CSc2cc(C)nc3ccccc23)cc1Cl | 220 nM |  |
| COc1ccc(/C=N/NC(=O)CSc2cc(C)nc3ccccc23)cc1OC(C)C | 660 nM |  |
| COc1ccc(/C=N/NC(=O)CSc2cc(C)nc3ccccc23)cc1F | 620 nM |  |
| COc1cc(/C=N/NC(=O)CSc2ccc(-c3ccccc3)cc2)cc(OC)c1OC | 260 nM |  |
| COc1ccc(/C=N/NC(=O)COc2cc(C)nc3ccccc23)cc1OC | 1600 nM |  |
| COc1ccc(/C=N/NC(=O)CSc2cc(C)nc3ccccc23)cc1 | 1400 nM |  |
| COc1ccccc1SCC(=O)N/N=C/c1cc(OC)c(OC)c(OC)c1 | 660 nM |  |
| COc1cc(/C=N/NC(=O)CSc2ccc(OC(F)(F)F)cc2)cc(OC)c1OC | 860 nM |  |

Molecules with a lower IC50 [1], results first:

| IC50 [1] | SMILES | other results |
| --- | --- | --- |
| 26 nM | COc1cc(/C=N/N(C)C(=O)CSc2cc(C)nc3ccccc23)cc(OC)c1OC |  |
| 180 nM | COc1ccc(/C(C)=N/NC(=O)CSc2cc(C)nc3ccccc23)cc1OC |  |
| 30 nM | COc1cc(/C=N/NC(=O)CSc2cc(C)nc3ccccc23)cc(Br)c1OC |  |
| 24 nM | COc1cc(/C=N/NC(=O)CSc2ccnc3ccccc23)cc(OC)c1OC |  |
| 45 nM | COc1cc(/C=N/NC(=O)CSc2cc(C)nc3ccccc23)cc(Cl)c1OC |  |
| 49 nM | COc1ccc(/C=N/NC(=O)CSc2cc(C)nc3ccccc23)cc1OC |  |
| 150 nM | COc1cc(/C=N/NC(=O)CSc2cc(C)nc3ccccc23)cc(OC)c1 |  |
| 100 nM | COc1cc(/C=N/NC(=O)CSc2ccc([N+](=O)[O-])c3ccccc23)cc(OC)c1OC |  |
| 100 nM | COc1cc(/C=N/NC(=O)CSc2cc(C)nc3ccccc23)ccc1C |  |
| 77 nM | COc1cc(Br)c(/C=N/NC(=O)CSc2cc(C)nc3ccccc23)cc1OC |  |
| 140 nM | COc1cc(/C=N/NC(=O)CSc2ccc3ccccc3n2)cc(OC)c1OC |  |
| 28 nM | COc1cc(/C=N/NC(=O)CSc2ccnc3cc(Cl)ccc23)cc(OC)c1OC |  |
| 11 nM | COc1cc(/C=N/NC(=O)CSc2cc(C)nc3ccccc23)cc(C#N)c1OC |  |
| 190 nM | COc1cc(/C=N/NC(=O)CSc2cccc3cccnc23)cc(OC)c1OC |  |
| 4.8 nM | COc1cc(/C=N/NC(=O)CSc2cc(C)nc3ccccc23)cc(OC)c1Br |  |
| 10 nM | COc1cc(/C=N/NC(=O)CSc2cc(C)nc3ccccc23)cc(OC)c1OC |  |
| 14 nM | COc1cc(/C=N/NC(=O)CSc2cc(C)nc3ccccc23)cc(OC)c1C#N |  |
| 190 nM | COc1cc(/C=N/NC(=O)CSc2cc(C)nc3ccccc23)ccc1F |  |
| 8 nM | COc1ccc2nc(C)cc(SCC(=O)N/N=C/c3cc(OC)c(OC)c(OC)c3)c2c1 | Activity (Mus musculus [2]): Dose-dependent effect; Ratio IC50 (Mus musculus [3]): > 110; Tmax [4]: 0.25 h; Vd [5]: 17.4 L/kg; Cmax [6]: 539 ng/mL; Ratio IC50 (Mus musculus [7]): > 110; half-life [8]: 11.3 h; Ratio IC50 (Mus musculus [9]): > 110; Ratio IC50 (Mus musculus [10]): > 110; Ratio IC50 (Mus musculus [11]): > 110; Activity (Mus musculus [12]): Active; inhibition (Mus musculus [13]): Active; Ratio IC50 (Mus musculus [14]): > 110; clearance [15]: 55 mL/min/kg; Ratio IC50 (Mus musculus [16]): > 110; Ratio IC50 (Mus musculus [17]): > 110; bioavailability [18]: 21%; Ratio IC50 (Mus musculus [19]): > 110 |
| 87 nM | COc1cc(/C=N/NC(=O)CSc2cc(C)nc3ccccc23)ccc1Cl |  |
| 190 nM | COc1cc(F)c(/C=N/NC(=O)CSc2cc(C)nc3ccccc23)cc1OC |  |
| 93 nM | COc1cc(/C=N/NC(=O)CSc2cc(C)nc3ccccc23)ccc1Br |  |
| 160 nM | COc1cc(/C=N/NC(=O)CSc2cc(C)nc3ccccc23)ccc1C#N |  |
| 51 nM | COc1cc(/C=N/NC(=O)CSc2cc(C)nc3ccccc23)cc(F)c1OC |  |

Source: ChEMBL document CHEMBL1799961, “N-Acylhydrazones as inhibitors of PDE10A” (Bioorg Med Chem Lett, 2011)
